MT stabilizer – microtubule stabilizers in HeLa cells; HeLa tubulin immunostaining HCS, 24 h; share of cells brighter than vehicle mean+2SD; hit rate 0.83% among 200,000; AID 2205; % tubulin-high responders, % at 10 µM;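 active = plate Z-score above 3 for both tubulin-high and condensed-nucleus cell shares, with cell loss under 80%, at 10 µM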;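 also: anti alpha tubulin signal scored within the nucleus-defined area of each cell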
STAT3 inh – inhibitors of IL-6 induced STAT3 signaling; U3A cells, IL-6 STAT3-luciferase reporter, luminescence; host cell line lacks STAT1; inhibition, % at 5.5 µM; hit rate 0.89% among 190,000;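 active = inhibition above the mean inhibition across all screened compounds plus 3 SD, cut at about 44% in these data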;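 also: 0% = DMSO only wells and 100% = 100 µM nifuroxazide control wells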
STAT3 activator – increases IL-6 driven STAT3 reporter signal. AID 871. hit rate 0.91% among 190,000. activation (% of control), % at 5.6 µM. U3A cells, IL-6 STAT3-luciferase reporter, luminescence; 100% = signal with IL-6 EC80 alone;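 active = activation above the screen-wide mean of compound activation plus 3 SD, cut at about 130% in these data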;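 also: 0% = background luminescence of wells with medium and substrate only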
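Material: human STAT1-deficient U3A cells with stable STAT3-luciferase reporter / Probe or stimulus: IL-6 stimulus at 33 ng/mL final / Schedule: 1 h compound pre-exposure, 6 h IL-6 stimulation, 37 °C / Technique: luminescence / Read-out basis: percent of IL-6-only median luminescence / Control set: IL-6-only high control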
STAT1 inh – reduces IFN-gamma driven STAT1 reporter signal; NIH 3T3 STAT1-luciferase reporter, luminescence; inhibition, % at 5.5 µM; hit rate 0.35% among 200,000; AID 920;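 active = inhibition above a set limit, the mean inhibition across all tested compounds plus 3 SD, cut at about 34% in these data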;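 also: 0% = IFN-gamma with DMSO and 100% = IFN-gamma with 300 µM nifuroxazide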
bCat nuc transl – beta-catenin nuclear translocation modulation; hit rate 0.3% among 190,000; HeLa beta-catenin nuclear translocation, immunofluorescence imaging; nuclear translocation activity, % at 5 µM;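 active = nuclear translocation activity above 50% at 5 µM, with a well cell count of 50 or more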;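 also: per-cell ratio of nuclear to cytoplasmic median beta-catenin stain intensity; plate controls were DMSO negative control for no effect and GSK-3 inhibitor IX positive control for full effect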
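Test system: human HeLa cells, endogenous beta-catenin. Times: 24 h compound exposure, 37°C. Measured by: beta-catenin immunofluorescence imaging with DAPI.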
An asterisk follows results filed as active; . = not tested or not shown. Most compounds without a hit are left out; they make up all but 2.4% or so of the library.

SMILES	MT stabilizer	STAT3 inh	STAT3 activator	STAT1 inh	bCat nuc transl
O=C(NCCc1c[nH]c2ccccc12)c1cnccn1	3	-10	113	-7	-3
COC(=O)c1sccc1NC(=O)c1c(C)cc(=O)oc1C	5	3	100	-1	1
COc1cc(C(=S)N2CCN(c3cccc(Cl)c3)CC2)ccc1O	24*	8	98	-12	50*
CCN1CC=C2C(C#N)=C(N)C(C#N)(C#N)C(CCc3ccccc3)C2C1 (stereo unspecified)	6	-40	141*	4	-7
S=C(NC1CCCC1)N1CCN(C/C=C/c2ccccc2)CC1	5	16	90	17	-4
Cc1ccc(CNC(=O)COC(=O)CCC(=O)c2cccs2)cc1	3	25	86	-2	-4
CCc1ccc2oc(-c3cccc(N)c3)nc2c1	3	5	97	-18	2
CCOC(=O)C(C)(C)n1nnc(-c2ccc([N+](=O)[O-])cc2)n1	2	9	96	-15	0
CCOC(=O)C1=C(C)N(C)C(C)=C(C(=O)OCC)C1c1ccsc1	1	12	100	1	-3
CCc1nnc(NC(=O)CSc2nnc3c(C)cc4c(C)ccc(C)c4n23)s1	20*	3	97	-2	63*
CCCCc1ccc(S(=O)(=O)NCCc2ccncc2)cc1	5	38	72	8	-1
CCOC(=O)N1CCN(c2c(F)cc3[nH]c(=S)[nH]c3c2Br)CC1	47*	11	93	-4	-1
O=C(O)CCC(=O)N(Cc1ccco1)C1CC(=O)N(c2ccccc2)C1=O (stereo unspecified)	.	.	.	.	1
Cc1occc(=O)c1OC(=O)Nc1ccc(Cl)c(Cl)c1	2	4	100	10	6
CCCSc1nc(-c2ccccc2)cc(C(F)(F)F)c1C#N	1	17	95	4	0
Cc1ccc(C)c(OCC(=O)N/N=C/c2c(C)nn(-c3ccccc3)c2Cl)c1	21*	19	84	4	-2
COc1ccc(-c2cc(C(F)(F)F)n3ncc(C(=O)N(C)Cc4ccccc4)c3n2)cc1	2	13	93	13	-1
CCOC(=O)C(C)Oc1cccc2c(=O)n(CC(=O)Nc3ccc4c(c3)OCCO4)ccc12 (stereo unspecified)	6	12	98	2	-1
COc1ccc(-c2nnnn2-c2ccccc2OC)cc1	20*	-2	106	7	2
Cc1nc(NCc2ccco2)c2c3c(sc2n1)CCC3	4	-76	167*	-54	1
CN(C)c1nc(Nc2ccc(Cl)cc2)nc(OCC#N)n1	2	-37	136*	14	.
CCN(CC)c1ccc(NC(=S)NCC2CCCO2)cc1 (stereo unspecified)	4	-3	107	-4	1
Cc1cc(C(=O)COC(=O)c2cccn2C)c(C)n1Cc1ccco1	4	69*	46	37*	-3
COc1ccc(CC(=O)N2N=C(c3ccncc3)CC2(O)C(F)(F)F)cc1 (stereo unspecified)	15*	-4	103	12	12
CSc1nnc(-c2ccccc2)c(-c2ccccc2)n1	.	.	.	.	-1
SMILES	MT stabilizer	STAT3 inh	STAT3 activator	STAT1 inh	bCat nuc transl
CN(Cc1nccn1C)C(=O)CC1C(=O)NCCN1CC(c1ccccc1)c1ccccc1 (stereo unspecified)	2	8	96	-1	0
CCc1ccc2nc(NC(=O)Cn3cnc4ccccc4c3=O)sc2c1	1	-2	104	-13	0
O=C(N1CCN(c2ccccn2)CC1)N1c2ccccc2Sc2ccccc21	31*	-4	108	-5	4
CC(C)SCC(=O)Nc1ncc2c(n1)-c1ccccc1CC2	2	28	78	-1	1
Cc1nc(C)c2c(=O)cc(-c3ccccc3)[nH]c2n1	43*	1	102	-8	38
Cc1ccc(S(=O)(=O)N2CCN(CC(=O)N/N=C\c3ccc(Cl)c([N+](=O)[O-])c3)CC2)cc1	4	-3	104	-7	0
CCOc1cc(CNc2ccc3c(c2)OCCO3)cc(Br)c1OCC	13	9	97	-3	120*
COc1ccc(-c2ccc(SCC(=O)Nc3nccs3)nn2)cc1OC	4	-42	135*	-9	0
CC1=NN(c2ccccc2)C(=O)/C1=C/c1c(O)n(-c2ccc(F)c(Cl)c2)[nH]c1=O	3	-86	166*	-47	0
CCc1nnc(NC(=O)CSc2nnc(-c3ccccc3O)n2-c2ccc(C)cc2)s1	38*	9	95	9	-1
COc1ccccc1-n1cnc2cc(NC(=O)c3ccco3)ccc21	52*	9	96	-13	62*
CCCCCN1C=CC(=C2C(=O)c3ccccc3C2=O)C=C1	3	107*	9	97*	-1
O=C(NCC(O)c1ccc([N+](=O)[O-])cc1)c1cccc(S(=O)(=O)N2CCCC2)c1 (stereo unspecified)	1	2	103	4	-1
COc1ccccc1NC(=O)c1oc2ccccc2c1NC(=O)c1cc(OC)c(OC)c(OC)c1	36*	11	94	-2	.
Oc1ccc(C(=S)N2CCN(c3cccc(Cl)c3)CC2)cc1	7	0	104	-3	-1
Cn1c(=O)c2[nH]c(COc3ccc(C(C)(C)C)cc3)nc2n(C)c1=O	.	.	.	.	-1
COCC(=O)Nc1cc(C(=O)Nc2ccccc2)ccc1Cl	2	16	91	1	0
Cc1ccccc1CSc1nc(-c2ccccc2)cc(=O)[nH]1	7	0	99	-3	0
Cc1nc2ccc(S(=O)(=O)Nc3cccc(-c4nc5cccnc5s4)c3C)cc2s1	3	3	97	9	0
CCOCCCNC(=O)c1cc2c(-c3ccc(Cl)cc3)nn(C)c2s1	5	-32	136*	1	.
COc1ccccc1NC(=O)c1nc[nH]c1C(=O)Nc1ccccc1OC	31*	15	90	-8	6
CCOc1ccc(C2CC(=O)c3c([nH]c(C(=O)OC)c3C)C2)cc1OC (stereo unspecified)	1	4	96	4	2
Cc1ccc(-c2cc(C(F)F)n3ncc(C(=O)N4CCc5ccccc54)c3n2)cc1	11*	0	107	0	6
COc1ccc(OCC(=O)Nc2ccccc2-c2ccccc2)cc1	34*	6	96	9	1
COC(/C=C/Nc1ccc(C)cc1)=C(C#N)C#N	2	-37	136*	0	-2
COc1ccc(S(=O)(=O)CCC(=O)Nc2cccc(OC)c2)cc1	5	4	103	2	-2
CCOc1cc(C(=O)Nc2ncn[nH]2)cc(OCC)c1OCC	4	-3	103	-15	0
C=CCN(C(=O)c1ccccc1)c1ccc(OC)cc1	43*	11	95	5	17
CCOc1ccc(OCc2cccc(C(=O)N3CCCCCC3)c2)cc1	2	80*	33	71*	9
O=C(O)c1cccc2c1C(=O)c1cccc3snc-2c13	.	.	.	.	-1
